Screens (PubChem BioAssay)
TAAR1 antag – antagonists of human TAAR1. Q96RJ0. CHO RD-HGA16 TAAR1, Fluo-8 calcium fluorescence, antagonist. inhibition, % at 3 µM. 1.5% of 360,000 active;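 active = inhibition above a per-plate cutoff, the mean inhibition of test compounds on that plate plus 3 SD, cut at about 49% in these data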;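 note: 0% = DMSO plus EC80 beta-PEA response and 100% = DMSO alone without agonist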
Target sequence (Q96RJ0 whole entry, looked up): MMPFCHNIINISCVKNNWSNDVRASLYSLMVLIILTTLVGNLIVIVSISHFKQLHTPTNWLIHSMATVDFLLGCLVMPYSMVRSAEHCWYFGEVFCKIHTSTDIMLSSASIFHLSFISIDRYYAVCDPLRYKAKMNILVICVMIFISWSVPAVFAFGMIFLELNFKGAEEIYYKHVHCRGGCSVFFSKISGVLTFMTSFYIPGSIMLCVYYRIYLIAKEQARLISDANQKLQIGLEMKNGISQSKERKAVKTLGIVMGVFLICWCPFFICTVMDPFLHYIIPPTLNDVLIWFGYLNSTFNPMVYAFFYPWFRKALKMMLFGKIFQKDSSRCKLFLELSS
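Material: RD-HGA16 CHO cells with stable hTAAR1 and Gα16; Dosing: single nominal final test compound concentration of 3 µM; Schedule: seeding 17-24 h prior, 75-min 37 °C, 30-min RT dye loading; Detection: kinetic Fluo-8 calcium fluorescence measurement; Measure: % inhibition from peak post-agonist over basal fluorescence ratio; Benchmarks: vehicle and agonist controls.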
OXTR agonist – human OXTR agonism | P30559 | CHO-OTR cells, Fluo-8 calcium fluorescence; normalized: DMSO 0%, oxytocin 100% | activation, % at 3 µM | 0.32% of 320,000 active | AID 2435;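 active = activation above the mean of all tested compounds plus 3 SD, cutoff set per screening run, cut at about 20% in these data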;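 note: peak over basal fluorescence ratio from a 100 s FLIPR kinetic read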
OXTR potentiator – potentiates the human oxytocin receptor response; P30559; CHO-OTR cells, Fluo-8 calcium fluorescence, potentiator mode; 0% = oxytocin EC15, 100% = EC100; activation, % at 3 µM; 0.061% of 320,000 active; AID 2445;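 active = activation above that plate's cutoff, the mean activation of tested compounds plus 3 SD, cut at about 6.6% in these data, passing the limit was not always enough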;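 note: 100% uses oxytocin at 75 nM as the full agonist control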
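Material: CHO-OTR cells, human receptor; compound dosing: single dose, 3.0 µM nominal final compound concentration; schedule: 6 min compound pre-incubation at room temperature, 100 s kinetic read; measured by: kinetic Fluo-8 calcium fluorescence; read-out basis: % activation vs EC15 and EC100 oxytocin; controls: EC15 oxytocin alone as 0%, 75 nM oxytocin as 100%; replicates: singlicate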
TAAR1 agonist – agonists of human TAAR1. CHO RD-HGA16 TAAR1, Fluo-8 calcium fluorescence; vehicle wells 0%, saturating PEA agonist 100%. activation, % at 3 µM. 0.99% of 360,000 active. AID 624467;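 active = activation above the mean activation of all test compounds in the run plus 3 SD, cut at about 38% in these data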
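Signal – calcium-sensitive Fluo-8 signal, excitation 470-495, emission 515-575 nm · System – RD-HGA16 (CHO) cells co-expressing Gα16 and hTAAR1 · Incubation – 17-24 h seeding, 75 min 37 °C dye, 30 min RT · Compound dosing – 3 µM single concentration · Repeats – no replicates (n 1)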
V1R ag counter – counter-screen for oxytocin receptor agonists: human V1a receptor agonists. CHO-V1R cells, Fluo-8 calcium fluorescence, agonist mode; 0% DMSO, 100% 3 nM vasopressin. 0.25% of 320,000 active. activation, % at 3 µM;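 active = activation above the mean activation of all tested compounds plus 3 SD, per screening run, cut at about 20% in these data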;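 note: signal is peak over basal fluorescence ratio across a 100 second FLIPR read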
V1aR agonist cf – human V1a receptor agonism, confirmation; activation, % at 3 µM; CHO-V1R cells, Fluo-8 calcium fluorescence, agonist; 20% of 180 active; shares compounds with V1R ag counter; AID 434964;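 active = average activation exceeds primary screen hit cutoff, cut at about 21% in these data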;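 note: peak over basal fluorescence ratio during a 100 s FLIPR read; 0% = DMSO only wells and 100% = 3 nM vasopressin wells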
OXTR counter – OXTR agonism, counter-screen for V1R agonists; CHO-OTR cells, Fluo-8 calcium fluorescence, agonist; AID 434969; activation, % at 3 µM; shares compounds with V1R ag counter; 10% of 180 active;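 active = mean activation over three repeats above the cutoff from the earlier oxytocin receptor agonist screen, cut at about 20% in these data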;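 note: peak over minimum fluorescence ratio within a 100 second FLIPR read; 0% = DMSO only wells and 100% = oxytocin high control wells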
Numbers without * were called inactive; . = no result given. Sampled rows, rich in hits. Any-hit rate of the full collection: about 2.3%.

SMILES	TAAR1 antag	OXTR agonist	OXTR potentiator	TAAR1 agonist	V1R ag counter	V1aR agonist cf	OXTR counter
CCc1ccc(NC(=O)N(CCCN2CCOCC2)C(C)c2cc3cccc(OC)c3o2)cc1 (stereo not drawn)	-30	-2	4	0	22*	0	-1
CC(C)(C)OC(=O)NCc1ccc(NC(=O)c2nc[nH]c2C(=O)NCCNC(=O)c2[nH]cnc2C(=O)Nc2ccc(CNC(=O)OC(C)(C)C)cc2)cc1	.	2	-4	.	2	.	.
COc1cc(OC)c(OC)cc1/C=C1\Oc2cc(OS(C)(=O)=O)ccc2C1=O	1	17	-7	14	21*	15	17
O=Cc1ccc(Cl)c(Cl)c1	0	0	-4	0	1	.	.
CC(=O)N1CCCc2cc(S(=O)(=O)N3CCCC(C(=O)N4CCN(c5ccccc5)CC4)C3)ccc21 (stereo not drawn)	33	11	-23	11	8	.	.
Cc1cc(Nc2cc(C(F)(F)F)cc(C(F)(F)F)c2)cc(=O)n1-c1cc(C(F)(F)F)cc(C(F)(F)F)c1	-17	.	.	1	.	.	.
Cc1ccc(NC(=O)Nc2c(C)n(C)n(-c3ccccc3)c2=O)cc1	-10	1	-6	1	21*	0	0
Cc1cc2c(cc1C)-n1nnnc1C(N1CCN(CC(=O)N3CCCC3)CC1)C(=O)N2 (stereo not drawn)	-9	.	.	2	.	.	.
CNC(=O)c1[nH]cnc1C(=O)Nc1ccccn1	-6	3	-1	5	43*	1	0
COC(=O)[C@@]12C[C@@H](CC(=O)NCc3cccs3)C(=O)N(Cc3cccc4ccccc34)C1=CCC(C)(C)C2	1	.	.	3	.	.	.
COC(=O)C1=NN(C(=O)c2ccc(C)cc2)C(O)(c2ccc(Cl)cc2)C1 (stereo not drawn)	.	13	-6	.	33*	6	18
COCCNC(=O)C(c1cccs1)N(Cc1ccccc1)C(=O)Cn1nnc2ccccc21 (stereo not drawn)	2	0	-7	17	1	.	.
COc1ncc(C2=CC(=O)CC(C)(C)C2)cn1	20	1	0	6	1	.	.
O=C(Nc1cccc(Cl)c1)Nc1ccc2nccnc2c1	58*	14	-15	47*	23*	10	10
CCOC(=O)c1csc(NC(=O)COc2ccc(Cl)cc2Cl)n1	2	10	-8	14	22*	5	10
C#CCOCCOCCOCCNc1nc(N2CCN(C(=O)CCCCCCCCCCNC(=O)[C@H](CCCCN)n3cc(C)nn3)CC2)nc(N2CCN(C(=O)CCCCCCCCCCNC(=O)[C@@H]([C@H](C)O)n3cc(C)nn3)CC2)n1	.	10	-12	.	31*	8	2
S=C(NCc1ccc(Cl)cc1)Nc1ccncc1	3	17	-16	15	22*	14	16
C[C@H](CO)N1C[C@H](C)[C@@H](CN(C)CC2CC2)Oc2c(NC(=O)C3CC3)cccc2C1=O	-5	.	.	7	.	.	.
C=CCn1cc(CN2CCC(C(=O)Nc3cccc(-c4cccc(Cl)c4)c3)CC2)c(C)n1	-19	5	-8	12	22*	0	0
CCOC(=O)c1c(NC(=O)CSc2nc3ccc(C)cc3[nH]2)sc2c1CC(C)(C)NC2(C)C	-7	15	-14	18	22*	2	9
CCCCNC(=O)C[C@@H]1C[C@@]2(C(=O)OCC)CCCC=C2N(Cc2ccc(Cl)cc2Cl)C1=O	-23	.	.	0	.	.	.
Cc1cc(NS(=O)(=O)c2ccc(NC(=S)NC(=O)c3ccccc3)cc2)no1	3	1	7	-1	1	.	.
Cc1ccccc1CN1[C@@H](C)[C@H](c2ccccc2)Oc2cccc(NCC(C)C)c2S1(=O)=O	-20	.	.	1	.	.	.
C=CCn1c(C)c(/C=C/c2cc[n+](C)cc2)c2ccccc21	-18	7	-15	9	25*	6	10
CN(C)CCCN(C(=O)/C=C/c1cccs1)c1nc2ccc(F)cc2s1	-10	12	-5	14	8	.	.
SMILES	TAAR1 antag	OXTR agonist	OXTR potentiator	TAAR1 agonist	V1R ag counter	V1aR agonist cf	OXTR counter
O=c1cc(-c2ccccc2)oc2cc(O)ccc12	-27	.	.	2	.	.	.
CC(OC(=O)/C(C#N)=C/c1ccc(N(C)C)cc1)C(=O)N(C)Cc1ccccc1 (stereo not drawn)	43	18	-17	16	30*	32*	19
CC(Oc1ccc2ccc(=O)oc2c1)C(=O)N1CCOCC1 (stereo not drawn)	-18	0	0	2	21*	0	0
Cc1nnc(-c2ccccc2)c(=O)n1/N=C/c1c(O)ccc2ccccc12	20	16	-12	21	25*	24*	22*
CC(C)C(NC(=O)c1ccccc1)C(=O)OCn1nnc2ccccc2c1=O (stereo not drawn)	-9	0	-4	2	2	.	.
O=C(Nc1ccccc1)OC[C@@H]1CSCCS(=O)(=O)N1	5	.	.	1	.	.	.
CCSc1nc(O)cc(=O)n1CC	-14	5	-1	1	25*	0	0
Cc1ccc(S(=O)(=O)NCC(=O)N/N=C/c2ccc(Cl)cc2)cc1	-6	-2	8	22	22*	-1	-1
CS(=O)(=O)c1ccc(Cl)c(NC(=O)COC(=O)CCc2c[nH]c3ccccc23)c1	27	9	-19	11	28*	3	4
Cc1ccc(OCc2cc(C(=O)NCc3ccc(OC(F)(F)F)cc3)no2)cn1	48	19	-8	41*	28*	14	21*
